# Results pooled from the literature.
# Compare with care: the assays were run in different laboratories.
# Target: Glycogen synthase kinase-3 alpha (GSK3A, Homo sapiens, UniProt P49840)
SMILES,test,test system,setting,quantity,result
Cc1c(NC(=O)c2cc(C(N)=O)nc3cc(F)ccc23)c(C(F)(F)F)nn1Cc1ccc(C(C)(C)C)cc1,"cell-free assay, competition with immobilised ligand",,1 µM,remaining binding,98%
Cc1ccc(NC(=O)c2ccc(CN3CCN(C)CC3)cc2)cc1Nc1nccc(-c2cccnc2)n1,"enzyme activity, inhibitor",,0.5 µM,activity vs control,100%
C=CC(=O)Nc1cc(Nc2nccc(Nc3cc(Cl)c(F)cc3C(C)(C)O)n2)c(OC)cc1N1CC[C@@H](N(C)C)C1,"enzyme activity, inhibitor",,1 µM,inhibition,0%
CO[C@@H](C)c1c(Nc2ccc([C@@H](N(C)C(=O)C3CCS(=O)(=O)CC3)C(F)(F)F)cc2)cnc2cc(Cl)nn12,"cell-free assay, competition with immobilised ligand",,1 µM,remaining binding,94%
CCCOc1ccc(OC)c(F)c1C(=O)c1ccc(C(=O)N[C@@H]2CNC[C@H]2NC(=O)c2ccc3[nH]ncc3c2)cc1,"enzyme activity, inhibitor",,10 µM,remaining activity,89%
O=C(Nc1cnc(Oc2ccc(F)cc2)nc1)N1CCc2ncccc2[C@@H]1c1ccc(F)cc1,"cell-free assay, competition with immobilised ligand",,1 µM,remaining binding,93%
CNC(=O)c1cc(Oc2ccc(NC(=O)Nc3ccc(Cl)c(C(F)(F)F)c3)cc2)ccn1,cell-free assay,,0.5 µM,remaining signal,103%
C[C@@H]1CN(c2cc(-c3n[nH]c4ccc(OC5(C)CC5)cc34)ncn2)C[C@H](C)O1,"cell-free assay, competition with immobilised ligand",,0.1 µM,remaining binding,100%
COc1cc(Cl)c(C(=O)N[C@@H](CN[C@H]2CC[C@@H](N)CC2)Cc2ccc(C#N)cc2)cc1-c1ccc(CN[C@H](C)c2ccc(C)cc2)o1,"enzyme activity, inhibitor",,1 µM,remaining activity,106%
Cc1ccc(Nc2nccc(N(C)c3ccc4c(C)n(C)nc4c3)n2)cc1S(N)(=O)=O,"enzyme activity, inhibitor",,0.3 µM,inhibition,-12%
CS(=O)(=O)N1CCCC(NC(=O)[C@H](CCC2CCCCC2)NC(=O)c2ccc(CNc3ncnc4c3nnn4-c3ccccc3)cc2)C1 (stereo partly shown),"cell-free assay, competition with immobilised ligand",,0.1 µM,remaining binding,100%
Cc1sc(C(=O)NC2COC2)cc1-n1cc(NC(=O)Nc2c(F)cccc2Cl)cn1,"enzyme activity, inhibitor",,10 µM,remaining activity,128%
Cn1cnc(Br)c1C1=CN(c2ncnc3[nH]cnc23)CCS1,"enzyme activity, inhibitor, radiometric",,50 nM,inhibition,14.8%
CC/C(=N\NC(=O)NCc1cccc(O)c1)c1ccc(O)c(C)c1O,"enzyme activity, inhibitor",,0.1 µM,inhibition,2.8%
Nc1ncnc2occ(-c3ccc(NC(=O)Nc4cc(C(F)(F)F)ccc4F)cc3)c12,"enzyme activity, inhibitor",,20 µM,remaining activity,17%
CNc1cc(Oc2cc(C(=O)Nc3cc(N4CCN(C)CC4)cc(C(F)(F)F)c3)ccc2C)ncn1,"target engagement in cells, inhibitor, chemoproteomics",Huh-7,1 µM,inhibition,-23.9%
Cc1cnc(NC2CCOCC2)nc1-n1cnc(C(=O)NC(CN)c2cc(F)cc(Cl)c2)c1 (stereo not shown),"enzyme activity, inhibitor, radiometric",,1 µM,remaining activity,8%
CCCCNc1ncc2c(-c3ccc(F)cc3)nn(C[C@H]3CC[C@H](N)CC3)c2n1,"target engagement in cells, inhibitor, chemoproteomics",,20 mM,inhibition,6%
O=C1Nc2ccc(Cl)cc2C1=Cc1cc(Cl)c(O)c(Cl)c1,cell-free assay,,0.5 µM,remaining signal,76.1%
O=C(NCc1ncc(C(F)(F)F)cc1Cl)c1ccc2c(c1)C1(CCS(=O)(=O)CC1)[C@@H](C1CC1)N2S(=O)(=O)c1ccc(F)cc1,"cell-free assay, competition with immobilised ligand",,1 µM,remaining binding,100%
CCCS(=O)(=O)Nc1ccc(F)c(C(=O)c2c[nH]c3ncc(-c4ccc(Cl)cc4)cc23)c1F,"enzyme activity, inhibitor",,1 µM,inhibition,< 10%
CC(C)(C)c1nc(-c2cccc(NS(=O)(=O)c3c(F)cccc3F)c2F)c(-c2ccnc(N)n2)s1,"enzyme activity, inhibitor, radiometric",,1 µM,remaining activity,97%
Cc1cc(-n2nc(Cc3cc(F)cc(C(F)(F)F)c3)nc2C)ccc1C(N)=O,"cell-free assay, competition with immobilised ligand",,1 µM,remaining binding,97%
CC(C)(O)[C@H]1CC[C@H](Nc2ccc3ncc(-c4cccc(C(F)(F)F)c4)n3n2)CC1,"enzyme activity, inhibitor",,1 µM,remaining activity,90%
CCN(CC)CCNC(=O)c1c(C)[nH]c(/C=C2\C(=O)Nc3ccc(F)cc32)c1C,"enzyme activity, inhibitor",,10 µM,inhibition,36%
O=C(N1CCS(=O)(=O)CC1)N1C[C@H](c2ccc(OC(F)(F)F)cc2)C[C@H](c2nc(C3CC3)no2)C1,"cell-free assay, competition with immobilised ligand",,1 µM,remaining binding,100%
COc1cccc2c(NCc3ccccc3)nc(-n3c(N)nc4ccccc43)nc12,"target engagement in cells, inhibitor, chemoproteomics",,20 mM,inhibition,2%
COc1cc2ncnc(Nc3ccc(Oc4ccccc4)cc3C)c2cc1OC,"enzyme activity, inhibitor",,1 µM,inhibition,4%
